Reference: ChEMBL document CHEMBL1121537, “Anticoccidial derivatives of 6-azauracil. 3. Synthesis, high activity, and short plasma half-life of 1-phenyl-6-azauracils containing sulfonamide substituents” (J Med Chem, 1980)

System: Gallus gallus
Test: Plasma level measured 3h after oral administration of 4-5 mg/kg body weight in older birds
Assay type: functional, organism-based
Conditions: not given
In short: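 Older birds, about 9-10 weeks old, given 4-5 mg/kg body weight orally; drug level in plasma measured 3 h after dosing, in mcg/mL.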

Compound	Plasma level [µg/mL]
O=c1cnn(-c2cc(Cl)cc(Cl)c2)c(=O)[nH]1	24.3
Cc1cc(C)cc(-n2ncc(=O)[nH]c2=O)c1	22.4
Cc1cc(Cl)cc(-n2ncc(=O)[nH]c2=O)c1	21.7

System: Eimeria tenella
Test: Minimum effective concentration required to prevent formation of detectable lesions in Eimeria tenella infected leghorn cockerels.
Assay type: functional
Conditions: read-out: MEC
In short: (§1)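 Leghorn cockerels infected with Eimeria tenella, screened by a modified version of a published screening method. The minimum effective concentration, in ppm, is the lowest level that prevents detectable lesions.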

Compound	minimal effective concentration [µg/mL]
O=c1cnn(-c2ccc(S(=O)(=O)N3CCC(O)CC3)c(Cl)c2)c(=O)[nH]1	> 250
NS(=O)(=O)c1ccc(-n2ncc(=O)[nH]c2=O)cc1Cl	> 120
O=c1cnn(-c2cccc(Cl)c2)c(=O)[nH]1	120
C=CCN(C)S(=O)(=O)c1ccc(-n2ncc(=O)[nH]c2=O)cc1C	120
Cc1cc(-n2ncc(=O)[nH]c2=O)ccc1S(=O)(=O)N1CCN(C=O)CC1	500
CN(C1CCCC1)S(=O)(=O)c1ccc(-n2ncc(=O)[nH]c2=O)cc1Cl	> 120
Cc1cc(-n2ncc(=O)[nH]c2=O)cc(Cl)c1S(=O)(=O)N1CCSCC1	120
Cc1cc(-n2ncc(=O)[nH]c2=O)cc(Cl)c1S(=O)(=O)N1CCOCC1	10
CCOC(CN(CC(OCC)OCC)S(=O)(=O)c1ccc(-n2ncc(=O)[nH]c2=O)cc1Cl)OCC	250
O=c1cnn(-c2cc(Cl)cc(Cl)c2)c(=O)[nH]1	4
CCCN(C)S(=O)(=O)c1c(C)cc(-n2ncc(=O)[nH]c2=O)cc1C	120
O=c1cnn(-c2ccc(S(=O)(=O)N(Cc3ccccc3)Cc3ccccc3)c(Cl)c2)c(=O)[nH]1	> 250
NS(=O)(=O)c1ccc(NS(=O)(=O)c2ccc(-n3ncc(=O)[nH]c3=O)cc2)cc1	500
COCCN(CCOC)S(=O)(=O)c1c(C)cc(-n2ncc(=O)[nH]c2=O)cc1C	250
COc1ccc(NS(=O)(=O)c2c(C)cc(-n3ncc(=O)[nH]c3=O)cc2C)cc1	> 250
CC(C)(C)CC(C)(C)NS(=O)(=O)c1ccc(-n2ncc(=O)[nH]c2=O)cc1	> 120
O=c1cnn(-c2ccc(S(=O)(=O)N3CCCCC3)cc2)c(=O)[nH]1	250
CN(c1ccccc1)S(=O)(=O)c1ccc(-n2ncc(=O)[nH]c2=O)cc1Cl	> 250
CCN(C(C)C)S(=O)(=O)c1ccc(-n2ncc(=O)[nH]c2=O)cc1C	500
Cc1cc(-n2ncc(=O)[nH]c2=O)cc(C)c1S(=O)(=O)N(C)Cc1ccccc1	60

Compound	minimal effective concentration [µg/mL]
Cc1cc(-n2ncc(=O)[nH]c2=O)cc(Cl)c1S(=O)(=O)N(C)C	60
Cc1cc(-n2ncc(=O)[nH]c2=O)cc(C)c1S(=O)(=O)Cl	250
O=C1CCN(S(=O)(=O)c2ccc(-n3ncc(=O)[nH]c3=O)cc2Cl)CC1	> 250
C=CCN(C)S(=O)(=O)c1ccc(-n2ncc(=O)[nH]c2=O)cc1Cl	60
CN(C)S(=O)(=O)c1ccc(-n2ncc(=O)[nH]c2=O)cc1Cl	250
CCCN(CCC)S(=O)(=O)c1ccc(-n2ncc(=O)[nH]c2=O)cc1Cl	> 250
O=c1cnn(-c2ccc(S(=O)(=O)Nc3cccc(Cl)c3)c(Cl)c2)c(=O)[nH]1	> 500
CCOC(=O)N1CCN(S(=O)(=O)c2ccc(-n3ncc(=O)[nH]c3=O)cc2Cl)CC1	> 250
Cc1cc(C)cc(-n2ncc(=O)[nH]c2=O)c1	30
O=c1cnn(-c2ccc(S(=O)(=O)Cl)cc2)c(=O)[nH]1	> 250
CCCN(C)S(=O)(=O)c1ccc(-n2ncc(=O)[nH]c2=O)cc1Cl	250
O=c1cnn(-c2ccccc2)c(=O)[nH]1	500
Cc1cc(-n2ncc(=O)[nH]c2=O)ccc1S(=O)(=O)N(C)C1CCCC1	> 120
O=c1cnn(-c2ccc(S(=O)(=O)N3CCSCC3)c(Cl)c2)c(=O)[nH]1	60
Cc1ccc(NS(=O)(=O)c2ccc(-n3ncc(=O)[nH]c3=O)cc2Cl)cc1Cl	> 250
Cc1cc(-n2ncc(=O)[nH]c2=O)cc(C)c1S(=O)(=O)N1CCCC1	60
CCN(C)S(=O)(=O)c1ccc(-n2ncc(=O)[nH]c2=O)cc1Cl	120
C=CCN(CC=C)S(=O)(=O)c1ccc(-n2ncc(=O)[nH]c2=O)cc1Cl	250
O=c1cnn(-c2ccc(S(=O)(=O)N3CCOCC3)c(Cl)c2)c(=O)[nH]1	30
CN(CCO)S(=O)(=O)c1ccc(-n2ncc(=O)[nH]c2=O)cc1Cl	> 120

Compound	minimal effective concentration [µg/mL]
O=c1cnn(-c2ccc(S(=O)(=O)NC3CCCCCCC3)c(Cl)c2)c(=O)[nH]1	> 250
O=c1cnn(-c2ccc(S(=O)(=O)N3CCOCC3)cc2)c(=O)[nH]1	> 250
O=c1cnn(-c2cc(Cl)c(Cl)c(Cl)c2)c(=O)[nH]1	4
O=c1cnn(-c2ccc(S(=O)(=O)N3CCC(Cc4ccccc4)CC3)c(Cl)c2)c(=O)[nH]1	> 250
O=c1cnn(-c2cc(Br)c(S(=O)(=O)N3CCOCC3)c(Br)c2)c(=O)[nH]1	> 30
O=c1cnn(-c2ccc(S(=O)(=O)NC3CCCCC3)c(Cl)c2)c(=O)[nH]1	> 500
O=c1cnn(-c2ccc(S(=O)(=O)N3CCCC3)c(Cl)c2)c(=O)[nH]1	250
COc1c(Cl)cc(-n2ncc(=O)[nH]c2=O)cc1Cl	250
Cc1cc(-n2ncc(=O)[nH]c2=O)cc(C)c1S(=O)(=O)N(C)C	60
O=c1cnn(-c2ccc(S(=O)(=O)NCc3ccccc3Cl)c(Cl)c2)c(=O)[nH]1	> 250
O=c1cnn(-c2ccc(S(=O)(=O)N3CCCCC3)c(Cl)c2)c(=O)[nH]1	250
Cc1cc(Cl)cc(NS(=O)(=O)c2ccc(-n3ncc(=O)[nH]c3=O)cc2Cl)c1	> 250
Cc1cc(Cl)cc(-n2ncc(=O)[nH]c2=O)c1	15
CCN(CC)S(=O)(=O)c1c(C)cc(-n2ncc(=O)[nH]c2=O)cc1Cl	250
CCCCN(CC#N)S(=O)(=O)c1ccc(-n2ncc(=O)[nH]c2=O)cc1Cl	> 120
O=c1cnn(-c2ccc(S(=O)(=O)Nc3c(F)c(F)c(F)c(F)c3F)c(Cl)c2)c(=O)[nH]1	> 60
O=c1cnn(-c2ccc(S(=O)(=O)N3CCSC3)c(Cl)c2)c(=O)[nH]1	> 120
CN(Cc1ccc(Cl)cc1)S(=O)(=O)c1ccc(-n2ncc(=O)[nH]c2=O)cc1Cl	500

System: Eimeria maxima
Test: The compound was evaluated for the variations in the vulnerability to Eimeria maxima
Assay type: functional
Conditions: read-out: MEC

Compound	minimal effective concentration [µg/mL]
O=c1cnn(-c2cc(Cl)c(N3CCOCC3)c(Cl)c2)c(=O)[nH]1	15

Species: Gallus gallus
Test: The compound was evaluate for the minimum amount required to prevent formation of detectable disease lesions against Eimeria tenella infections.
Assay type: functional
Conditions: not given
In short: as §1

Compound	MEC [p.p.m.]
O=c1cnn(-c2cc(Cl)c(S(=O)(=O)N3CCOCC3)c(Cl)c2)c(=O)[nH]1	30
O=c1cnn(-c2cc(Cl)c(N3CCOCC3)c(Cl)c2)c(=O)[nH]1	15

System: Eimeria tenella
Test: The compound was evaluated for the variations in the vulnerability to Eimeria tenella,
Assay type: functional
Conditions: read-out: MEC

Compound	minimal effective concentration [µg/mL]
O=c1cnn(-c2cc(Cl)c(N3CCOCC3)c(Cl)c2)c(=O)[nH]1	15

System: Eimeria tenella
Test: The compound was evaluated for the variations in the vulnerability to Eimeria tenella
Assay type: functional
Conditions: read-out: MEC

Compound	minimal effective concentration [µg/mL]
O=c1cnn(-c2cc(Cl)c(S(=O)(=O)N3CCOCC3)c(Cl)c2)c(=O)[nH]1	15
Cc1cc(-n2ncc(=O)[nH]c2=O)ccc1S(=O)(=O)N1CCOCC1	15
Cc1cc(-n2ncc(=O)[nH]c2=O)cc(Cl)c1S(=O)(=O)N1CCOCC1	10
O=c1cnn(-c2ccc(S(=O)(=O)N3CCOCC3)c(Cl)c2)c(=O)[nH]1	30

System: Eimeria acervulina
Test: The compound was evaluated for the variations in the vulnerability to Eimeria acervulina; value ranges from 15-30
Assay type: functional
Conditions: read-out: MEC

Compound	minimal effective concentration [µg/mL]
O=c1cnn(-c2cc(Cl)c(N3CCOCC3)c(Cl)c2)c(=O)[nH]1	30

System: not listed separately
Test: Half life in plasma of young cockerels
Assay type: ADME, organism-based, Gallus gallus
Conditions: male, chicken
In short: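 Plasma half-life in young cockerels, about 10 days old, determined by a previously described method.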

Compound	half-life [min]
Cc1cc(-n2ncc(=O)[nH]c2=O)ccc1S(=O)(=O)N1CCOCC1	66
Cc1cc(-n2ncc(=O)[nH]c2=O)cc(Cl)c1S(=O)(=O)N1CCOCC1	60
O=c1cnn(-c2cc(Cl)cc(Cl)c2)c(=O)[nH]1	3360
Cc1cc(C)cc(-n2ncc(=O)[nH]c2=O)c1	360
O=c1cnn(-c2ccccc2)c(=O)[nH]1	480
O=c1cnn(-c2ccc(S(=O)(=O)N3CCOCC3)c(Cl)c2)c(=O)[nH]1	126
COc1c(Cl)cc(-n2ncc(=O)[nH]c2=O)cc1Cl	120

Species: Gallus gallus
Test: Minimum effective concentration required to prevent formation of detectable lesions in Eimeria tenella infected leghorn cockerels
Assay type: functional
Conditions: not given
In short: as §1

Compound	MEC [p.p.m.]
Cc1cccc(-n2ncc(=O)[nH]c2=O)c1	>120

Species: Gallus gallus
Test: Minimum effective concentration required to prevent formation of detectable lesions in Eimeria tenella infected leghorn cockerels; value ranges from 15 to 30
Assay type: functional
Conditions: not given
In short: as §1

Compound	MEC [p.p.m.]
Cc1cc(-n2ncc(=O)[nH]c2=O)ccc1S(=O)(=O)N1CCOCC1	15

System: Eimeria acervulina
Test: The compound was evaluated for the variations in the vulnerability to Eimeria acervulina
Assay type: functional
Conditions: read-out: MEC

Compound	minimal effective concentration [µg/mL]
O=c1cnn(-c2cc(Cl)c(S(=O)(=O)N3CCOCC3)c(Cl)c2)c(=O)[nH]1	30
Cc1cc(-n2ncc(=O)[nH]c2=O)ccc1S(=O)(=O)N1CCOCC1	30
Cc1cc(-n2ncc(=O)[nH]c2=O)cc(Cl)c1S(=O)(=O)N1CCOCC1	60
O=c1cnn(-c2ccc(S(=O)(=O)N3CCOCC3)c(Cl)c2)c(=O)[nH]1	120

System: Gallus gallus
Test: Plasma level measured 3h after oral administration of 4-5 mg/kg body weight in young cockerels
Assay type: functional, organism-based
Conditions: not given
In short: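 Young cockerels, about 10 days old, given 4-5 mg/kg body weight orally; drug level in plasma measured 3 h after dosing, in mcg/mL.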

Compound	Plasma level [µg/mL]
Cc1cc(-n2ncc(=O)[nH]c2=O)ccc1S(=O)(=O)N1CCOCC1	3.1
Cc1cc(-n2ncc(=O)[nH]c2=O)cc(Cl)c1S(=O)(=O)N1CCOCC1	0.38
O=c1cnn(-c2cc(Cl)cc(Cl)c2)c(=O)[nH]1	14.5
Cc1cc(C)cc(-n2ncc(=O)[nH]c2=O)c1	8.1
O=c1cnn(-c2ccc(S(=O)(=O)N3CCOCC3)c(Cl)c2)c(=O)[nH]1	1.9

System: not listed separately
Test: Half life in plasma of older birds
Assay type: ADME, organism-based, Gallus gallus
Conditions: chicken
In short: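 Plasma half-life in older birds, about 9-10 weeks old, determined by a previously described method.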

Compound	half-life [min]
O=c1cnn(-c2cc(Cl)cc(Cl)c2)c(=O)[nH]1	9000
Cc1cc(C)cc(-n2ncc(=O)[nH]c2=O)c1	720
Cc1cc(Cl)cc(-n2ncc(=O)[nH]c2=O)c1	1200
